# Measurements collected from several papers.
# Each line is one published result; the experiments were not run side by side.
# DAPK1: Death-associated protein kinase 1 (DAPK1, Homo sapiens, UniProt P53355)
# RIOK3: Serine/threonine-protein kinase RIO3 (RIOK3, Homo sapiens, UniProt O14730)
# ACSL4: Long-chain-fatty-acid--CoA ligase 4 (ACSL4, Homo sapiens, UniProt O60488)
SMILES,target,observed,action,method,tested at,quantity,value
C#Cc1cc(-c2cc(Nc3nc(N[C@@H](C)c4ccc(F)cn4)ncc3Cl)n[nH]2)ccc1C=O,"Serine/threonine-protein kinase 33 (STK33, Homo sapiens, UniProt Q9BYT3)",enzyme activity,inhibitor,,0.2 µM,inhibition,7.93%
CCCCC(=O)Nc1ccc(-c2ccc3ncn(CCC)c(=O)c3c2)cn1,"Dual specificity protein kinase TTK (TTK, Homo sapiens, UniProt P33981)",binding,,competition with immobilised ligand,0.5 µM,remaining binding,64%
COc1ccc2oc(-c3ccc4nc(N)oc4c3)c/c(=N\c3ccccc3NC(=O)CCN)c2c1,DAPK1,binding,,,1 µM,remaining binding,104%
Cc1cc(S(=O)(=O)N[C@H]2CC[C@H](CN3CCN(c4ccc(C5CCC(=O)NC5=O)cc4F)CC3)CC2)ccc1Nc1ncc(C(F)(F)F)c(N2CCC[C@](C)(O)C2)n1 (stereo partly drawn),RIOK3,binding,,competition with immobilised ligand,1 µM,remaining binding,58%
C1=C/COCc2cc(ccc2OCCN2CCCC2)Nc2nccc(n2)-c2cccc(c2)COC/1,DAPK1,binding,,,0.1 µM,remaining binding,64%
COC(=O)/C=C/c1ccc(OCCN(C)C(=O)c2ccccc2)cc1,ACSL4,thermal stability,,DSF,5 µM,ΔTm,5.3 °C
C[C@]1(O)CCCN(c2nc(Nc3ccc(S(=O)(=O)N[C@H]4CC[C@H](CN5CCN(c6ccc(C7CCC(=O)NC7=O)cc6F)CC5)CC4)cc3F)ncc2C(F)(F)F)C1 (stereo partly drawn),"Cyclin-dependent kinase 7 (CDK7, Homo sapiens, UniProt P50613)",binding,,competition with immobilised ligand,1 µM,remaining binding,85%
CCN1/C(=C/C(C)=O)Sc2ccc(F)cc21,"Prostaglandin E2 receptor EP4 subtype (PTGER4, Homo sapiens, UniProt P35408)",ligand displacement,,radioligand,10 µM,inhibition,4.39%
CNS(=O)(=O)c1ccc(Nc2ncc(C(F)(F)F)c(N3CCC[C@](C)(O)C3)n2)c(C)c1,"Mitogen-activated protein kinase 7 (MAPK7, Homo sapiens, UniProt Q13164)",binding,,competition with immobilised ligand,1 µM,remaining binding,14%
Cc1cc(F)cc2c(CCC(=O)N[C@@H]3C(=O)NC[C@H]3O)c(-c3ccc(F)cc3)[nH]c12,"3',5'-cyclic-AMP phosphodiesterase 4D (PDE4D, Homo sapiens, UniProt Q08499)",enzyme activity,inhibitor,,10 µM,inhibition,17%
C[C@]1(O)CCCN(c2nc(Nc3ccc(S(=O)(=O)N[C@H]4CC[C@H](CN5CCN(c6ccc(C7CCC(=O)NC7=O)cc6F)CC5)CC4)cc3Cl)ncc2C(F)(F)F)C1 (stereo partly drawn),RIOK3,binding,,competition with immobilised ligand,1 µM,remaining binding,52%
O=C1NC(=O)C(Cc2ccc(N3CCN(c4ccccn4)CC3)cc2)S1 (stereo not drawn),ACSL4,enzyme activity,inhibitor,,10 µM,inhibition,42%
